Screens: PubChem BioAssay, Johns Hopkins Ion Channel Center
Rows were chosen to be rich in hits. Some 3.5% of all compounds tested hit in one or more screens of this group.
MrgX1 allo act: allosterically activates human MrgX1 receptor signaling | B-score at 10 µM | 0.63% of 310,000 active | MrgX1-HEK293, Fluo-4 calcium flux, FDSS; stronger effect = higher value | Q96LB2;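 active = plate-corrected calcium response at least 3 library SD above typical, normal starting fluorescence, not activating the receptor alone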;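 note: compound read alongside a low EC10 to EC30 dose of BAM8-22 agonist; peak minus trough fluorescence over baseline measured at the second addition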
Target sequence (Q96LB2 whole entry, looked up): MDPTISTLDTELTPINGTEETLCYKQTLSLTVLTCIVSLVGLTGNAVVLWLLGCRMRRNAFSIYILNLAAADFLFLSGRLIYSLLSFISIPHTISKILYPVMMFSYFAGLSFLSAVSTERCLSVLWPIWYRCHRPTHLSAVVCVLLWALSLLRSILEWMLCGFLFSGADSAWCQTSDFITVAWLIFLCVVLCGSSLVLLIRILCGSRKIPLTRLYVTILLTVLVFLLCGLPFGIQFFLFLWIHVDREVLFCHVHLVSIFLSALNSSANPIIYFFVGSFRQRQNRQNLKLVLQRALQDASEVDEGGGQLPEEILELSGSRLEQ
RGS4 inh: inhibitors of human RGS4 | HEK293 M3R/RGS4 inducible, Fluo-4 calcium flux; stronger effect = higher value; triggered by carbachol at its EC20 | P49798 | B-score at 10 µM | 0.45% of 310,000 active;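 active = B-score, a plate-corrected calcium signal, over three deviations above library mean, with baseline fluorescence within five deviations of library mean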;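 note: RGS4 expression induced by doxycycline in cells with stable M3 receptor; B-score is computed from the integrated fluorescence ratio over baseline after carbachol; higher B-score means a larger calcium signal and so more RGS4 inhibition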
Target sequence (P49798 whole entry, looked up): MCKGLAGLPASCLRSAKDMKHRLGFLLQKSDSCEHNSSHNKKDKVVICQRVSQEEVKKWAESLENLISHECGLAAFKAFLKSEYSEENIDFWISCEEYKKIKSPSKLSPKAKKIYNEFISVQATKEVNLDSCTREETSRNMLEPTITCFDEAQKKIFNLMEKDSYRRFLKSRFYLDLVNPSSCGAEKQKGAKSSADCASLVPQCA
MrgX1 agonist: agonists of human MrgX1 receptor | MrgX1-HEK293 cells, Fluo-4 calcium fluorescence, agonist mode; stronger effect = higher value | B-score at 10 µM | 0.44% of 310,000 active;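 active = calcium response B-score plate-corrected fluorescence ratio at least 3 library SD, with starting fluorescence B-score inside 5 SD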
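Material: MrgX1-expressing HEK293 cells; input: 15,000 cells per well; doses: test compound given as first of three sequential additions; schedule: overnight plating before 1 h dye loading; technique: Fluo-4 NW calcium-flux fluorescence, kinetic read; evaluation: baseline-normalised fluorescence change ratio, B-scored; control set: plate-wise positive and negative controls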
MrgX1 antagonist: antagonists of human MrgX1 receptor; MRGX1-HEK293 calcium flux, Fluo-4, BAM8-22 antagonism; stronger effect = lower value; B-score at 10 µM; 1.3% of 310,000 active; AID 588676;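 active = calcium-response B-score plate-corrected more than 3 library SD below zero, starting fluorescence within 5 deviations, no agonist response on first addition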;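 note: peak minus trough fluorescence over baseline after final BAM8-22 challenge near maximal dose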
RGS4 pot: potentiators or activators of RGS4; HEK293 M3R/inducible RGS4, carbachol calcium flux Fluo4; stronger effect = lower value; B-score at 10 µM; 0.92% of 310,000 active;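 active = B-score of the integrated calcium signal more than 4 SD below the library mean, with starting fluorescence not abnormally high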;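 note: negative B-score means reduced calcium response which marks RGS4 activation or potentiation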
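test system = M3R-expressing HEK293 line, RGS4 induced by doxycycline | probe or stimulus = carbachol at ECmax as muscarinic agonist stimulus | timing = dye loading 30 min 37 °C, buffer rest 30 min RT | signal = calcium dye Fluo4 fluorescence | evaluation = B score from integrated fluorescence ratio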
MrgX1 allo conf: human MrgX1 positive allosteric modulation, re-confirmation. MrgX1-HEK293, Fluo-4 calcium fluorescence, FDSS. AID 602413. 13% of 1,200 active. activation (ratio percentage), % at 10 µM. shares compounds with MrgX1 allo act;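 active = ratio at least 3 SD above the weak peptide control, stable starting fluorescence, no direct agonism earlier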;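 note: compound followed by low BAM8-22 agonist challenge near EC20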
HEK293 Ca flux: counter-screen for MrgX1 antagonists: effect in parental HEK293 cells. shares compounds with MrgX1 antagonist. Fluo-4 calcium fluorescence, FDSS. fluorescence ratio F(max-min)/F0 at 10 µM. 2% of 4,000 active. AID 624111;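 active = duplicate-averaged calcium fluorescence ratio at least three times the standard deviation of buffer wells, a nonspecific response in parental cells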
HEK293 Ca counter: MrgX1 allosteric activator counter-screen hit in parental HEK293 cells; shares compounds with MrgX1 antagonist; parental HEK293 calcium flux, Fluo-4 fluorescence ratio; stronger effect = higher value; fluorescence ratio F(max-min)/F0 at 10 µM; 0.4% of 4,000 active;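 active = calcium fluorescence ratio, averaged over duplicates, at least 3 SD of the buffer-well ratio, meaning a nonspecific response in receptor-free cells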;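 note: untransfected parental HEK293 lacking MrgX1 used as counterscreen for MrgX1 allosteric activators; fluorescence change taken during the second addition on a kinetic imager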
HEK293 Ca cntr2: MrgX1 activator counter-screen hit in parental HEK293 cells. shares compounds with MrgX1 antagonist. Fluo-4 calcium fluorescence (FDSS); stronger effect = higher value. fluorescence ratio F(max-min)/F0 at 10 µM. 8.7% of 4,000 active. AID 624115;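 active = calcium fluorescence ratio at least three times the spread of buffer wells, meaning a non-specific response in parental cells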
An asterisk follows results filed as active; i = inactive; x = no result given.

SMILES	MrgX1 allo act	RGS4 inh	MrgX1 agonist	MrgX1 antagonist	RGS4 pot	MrgX1 allo conf	HEK293 Ca flux	HEK293 Ca counter	HEK293 Ca cntr2
CS(=O)(=O)N1N=C(c2ccccc2)CC1c1ccc2c(c1)OCO2 (stereo not given)	i	i	i	i	i	x	x	x	x
COc1ccc(-c2cn[nH]c2-c2ccc(OC)cc2O)cc1	16*	i	i	i	i	12%*	i	i	i
NCCCC[C@H]1CN=C(N)N1CCc1cccc2ccccc12	33*	i	i	i	i	i	i	i	i
Cc1cc(O)cc(C)c1Cl	17*	i	i	i	i	i	i	i	i
CCN(CC(=O)Nc1ccc(NC(C)=O)cc1)c1ccc(C(F)(F)F)cn1	9.6*	i	i	i	i	i	i	i	i
COc1ccc(Cl)cc1NC(=O)c1c(-c2ccccc2)noc1C	i	i	i	i	i	x	x	x	x
Cc1ccc(NC(=O)NN2CCN(C)CC2)cc1C	i	i	i	i	i	x	x	x	x
COc1ccc(C(CC(=O)O)NS(=O)(=O)c2ccc3c(c2)NC(=O)CO3)cc1 (stereo not given)	i	i	i	i	i	x	x	x	x
COc1ccc(N2CCN(CC(O)COCc3ccccc3)CC2)cc1 (stereo not given)	7.7*	i	i	i	i	i	i	i	i
CCc1nc(SCC(=O)NC2CCCC2)c2oc3ccccc3c2n1	i	i	i	i	i	x	x	x	x
COc1ccc(/C(C)=N/Nc2ccc(C(=O)O)cc2)c(OC)c1	i	i	i	i	i	x	x	x	x
CCOC(=O)c1c(C)[nH]c(C)c1C(=O)COC(=O)c1c(OC)cccc1OC	7.1*	i	i	i	i	i	i	i	i
CN1C2CCC1/C(=C/c1cccn1C)C(=O)/C2=C\c1cccn1C	i	i	i	i	i	x	x	x	x
COc1cccc(N/C(N)=N/c2nc(C(F)(F)F)cc(C(F)(F)F)n2)c1	10*	i	i	i	i	i	i	i	i
CCN(CC)C(=O)COc1ccc(/C=N/NC(=O)c2cc(-c3ccccc3OC)nc3ccccc23)cc1OC	i	i	i	i	i	x	x	x	x
O=C(CCN1C(=O)/C(=C/c2ccccc2F)SC1=S)NC1C=CS(=O)(=O)C1 (stereo not given)	i	i	i	i	i	x	x	x	x
CCC(C)NC(=O)CSc1nnc(-c2c[nH]c3ccccc23)o1 (stereo not given)	i	i	i	i	i	x	x	x	x
CCN1C(=O)[C@H]2[C@@H](c3ccc(Cl)cc3)N3C(=O)CN(CCOC)C(=O)[C@@]3(Cc3ccccc3)[C@H]2C1=O	i	i	i	i	i	x	x	x	x
CSc1ncccc1C(=O)NCc1ccc(C)cc1	i	i	i	i	i	x	x	x	x
COc1cc(C(C(=O)Nc2c(C)cccc2C)N(C)C(=O)c2ccc(-n3cnnn3)cc2)ccc1O (stereo not given)	i	i	i	i	i	x	x	x	x
Cc1cc(Cl)ccc1OCC(=O)N1C(C)CCCC1C (stereo not given)	12*	i	i	i	i	i	i	i	i
O=C(CSc1nc2ccccc2c(=O)n1CC1CCCO1)NCC1CCCO1 (stereo not given)	8.2*	i	i	i	i	i	i	i	i
CCc1cc2cc(C)ccc2nc1SCC(=O)N1CCN(C(=O)c2ccco2)CC1	11*	x	i	i	x	i	i	i	i
CCOC(=O)Cc1csc(NC(=O)c2cc3ccccc3o2)n1	6.8*	i	i	i	i	i	i	i	i
Cc1ccn2c(NC3CCCC3)c(-c3ccncc3)nc2c1	7.3*	i	i	i	i	14%*	i	i	i
SMILES	MrgX1 allo act	RGS4 inh	MrgX1 agonist	MrgX1 antagonist	RGS4 pot	MrgX1 allo conf	HEK293 Ca flux	HEK293 Ca counter	HEK293 Ca cntr2
Cc1ccc(-c2nc3ccccc3c(C(=O)NCc3cccs3)c2C)cc1	i	i	i	i	i	x	x	x	x
CCc1ccc(N(CC(=O)Nc2ccc(OC)cc2OC)S(C)(=O)=O)cc1	15*	i	i	i	i	i	i	i	i
COc1ccc(CNc2ncnc3c2[nH]c2ccccc23)cc1	i	i	i	i	i	x	x	x	x
Brc1ccc(Nc2nc(-c3cccnc3)cs2)cc1	i	i	i	i	i	x	x	x	x
COc1ccc(N(CCC(=O)Nc2ccccc2F)S(=O)(=O)c2ccc(C)cc2C)cc1	i	i	i	i	i	x	x	x	x
O=C1N=c2ccccc2=C1c1sc(NS(=O)(=O)c2ccccc2)nc1O	21*	i	i	i	i	i	i	i	i
CCOC1=C/C(=C/c2c(N)n3nc(S(=O)(=O)CC)sc3nc2=O)C=CC1=O	34*	i	i	i	i	i	0.64*	i	46*
Cc1ccncc1C(N)=O	8.1*	i	i	i	i	i	i	i	i
COc1ccc(-c2[nH]ncc2-c2ccc(Cl)cc2)c(O)c1	6.7*	i	i	i	i	27%*	i	i	i
CC12CCC(C(=O)Nc3nc4ccc(Br)cc4s3)(OC1=O)C2(C)C (stereo not given)	17*	i	i	i	i	6.5%*	i	i	i
O=C(NC(=S)NC1CCCCC1)c1ccc(F)cc1	7*	i	i	i	i	i	i	i	i
CCC(c1nnnn1Cc1cccs1)N1CCN(c2nc3ccccc3s2)CC1 (stereo not given)	i	i	i	i	i	x	x	x	x
COc1cc(NC(=O)c2c(F)c(F)c(OC)c(F)c2F)ccc1NC(=O)c1cccs1	i	i	i	i	i	x	x	x	x
CCc1ccc(S(=O)(=O)N2CCN(c3ccccc3OC)CC2)cc1	i	i	i	i	i	x	x	x	x
Cc1ccc2c(c1)N(C(=O)CCC(=O)NCCCN1CCC(Cc3ccccc3)CC1)CCO2	i	i	i	i	i	x	x	x	x
